Laboratory results reported in ChEMBL document CHEMBL1130225, “Synthesis of a series of potent and orally bioavailable thrombin inhibitors that utilize 3,3-disubstituted propionic acid derivatives in the P3 position” (J Med Chem, 1997).
Where “and” joins values, the source holds several entries; their conditions need not be identical. Identical values can stand only once.

How the values were obtained:
[1] = Area under curve was evaluated after intravenous injection of 1 mg/kg of compound in dogs; type: ADME, organism-based, Canis lupus familiaris; set-up: dose 1 mg/kg, route intravenous; settings: dog, in vivo
[2] = Oral bioavailability in rat after peroral injection of 10 mg/kg of compound; type: ADME, organism-based; settings: in vivo
Method in brief: (§1)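 Rats were given a single oral dose of 10 mg/kg as a suspension in 1% methocel. Oral bioavailability (F, %) was then determined.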

[3] = molecular target: Coagulation factor X (Homo sapiens, UniProt P00742); assay: Inhibitory activity against serine protease Coagulation factor X
Method in brief: (§2)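 Inhibition constants (Ki) for each serine protease are the average of at least two determinations, with assay variation of ±10%.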

[4] = organism: Homo sapiens; assay: concentration of compound in human required to double the activated thromboplastin time; type: functional
[5] = molecular target: Plasminogen (Homo sapiens, UniProt P00747); assay: Inhibitory activity against serine protease plasmin
[6] = organism: Rattus norvegicus; assay: concentration of compound in rat required to double the activated thromboplastin time; type: functional
[7] = Oral bioavailability in dog after peroral injection of 5 mg/kg of compound; type: ADME, organism-based, Canis lupus familiaris; settings: in vivo
Method in brief: (§3)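 Dogs were given a single oral dose of 5 mg/kg as a suspension in 1% methocel. Oral bioavailability (F, %) was then determined.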

[8] = molecular target: Prothrombin (Homo sapiens, UniProt P00734); assay: Inhibition of Thrombin
[9] = molecular target: Plasma kallikrein (Homo sapiens, UniProt P03952); assay: Inhibitory activity against serine protease plasma kallikrein; method in brief: as §2
[10] = Oral bioavailability (5 mg/kg, oral) was determined in dogs; type: ADME, organism-based, Canis lupus familiaris; settings: dog, in vivo; method in brief: as §3
[11] = organism: Rattus norvegicus; assay: Antithrombotic activity was assessed from the associated plasma protein binding in rat, determined in a thrombin chromogenic assay; type: functional
[12] = organism: Rattus norvegicus; assay: Final concentration in rat plasma; type: functional, organism-based
Method in brief: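 Rats received an iv infusion at 10 µg/kg/min in saline for 120 min before a FeCl3 vascular insult. Plasma inhibitor level was measured at the end of the experiment.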

[13] = Clearance from rat plasma after intravenous injection of 1 mg/kg of compound; type: ADME, organism-based; set-up: dose 1 mg/kg, route intravenous
[14] = Partition coefficient (logP); type: physicochemical; settings: octanol/water
[15] = molecular target: Serine protease 1 (Homo sapiens, UniProt P07477); assay: In vitro inhibition of human trypsin.; method in brief: as §2
[16] = molecular target: Tissue-type plasminogen activator (Homo sapiens, UniProt P00750); assay: Inhibitory activity against serine protease TPA; method in brief: as §2
[17] = Half-life period after, peroral injection of 5 mg/kg in dogs; type: ADME, organism-based, Canis lupus familiaris; set-up: dose 5 mg/kg, route oral; settings: dog, in vivo, po
[18] = Clearance from dog plasma after intravenous injection of 1 mg/kg of compound; type: ADME, organism-based, Canis lupus familiaris; set-up: dose 1 mg/kg, route intravenous
[19] = Area under curve was evaluated after intravenous injection of 1 mg/kg of compound in rats; type: ADME, organism-based; set-up: dose 1 mg/kg, route intravenous; settings: rat, in vivo
[20] = Half-life period after, intravenous injection of 1 mg/kg in dogs; type: ADME, organism-based, Canis lupus familiaris; set-up: dose 1 mg/kg, route intravenous; settings: dog, in vivo
[21] = Antithrombotic activity was assessed from the associated plasma protein binding in Human, determined in a thrombin chromogenic assay; type: functional
[22] = Half-life period after, intravenous injection of 1 mg/kg in rats; type: ADME, organism-based; set-up: dose 1 mg/kg, route intravenous; settings: rat, in vivo
[23] = Oral bioavailability in rat (dose 10 mg/kg p.o.); type: ADME, organism-based; settings: in vivo; method in brief: as §1
[24] = Oral bioavailability in rat (dose 10 mg/kg); type: ADME, organism-based; settings: in vivo; method in brief: as §1
[25] = concentration of compound in human plasma required to double the activated thromboplastin time; type: functional
[26] = organism: Rattus norvegicus; assay: concentration of compound in rat plasma required to double the activated thromboplastin time; type: functional
[27] = Concentration of inhibitor in human plasma required to double the activated thromboplastin time; type: functional
[28] = organism: Rattus norvegicus; assay: Concentration of inhibitor in rat plasma required to double the activated thromboplastin time; type: functional
[29] = Oral bioavailability (5 mg/kg) was determined in dogs; type: ADME, organism-based, Canis lupus familiaris; settings: dog, in vivo; method in brief: as §3
[30] = organism: Rattus norvegicus; assay: Antithrombotic activity was assessed from the associated plasma protein binding in Rats, determined in a thrombin chromogenic assay; type: functional

Sequence of Coagulation factor X (P00742 41-179 limits assumed): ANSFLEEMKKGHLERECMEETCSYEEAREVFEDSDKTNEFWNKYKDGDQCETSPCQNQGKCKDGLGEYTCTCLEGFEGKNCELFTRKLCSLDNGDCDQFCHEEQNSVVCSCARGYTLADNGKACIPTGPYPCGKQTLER
Sequence of Coagulation factor X (P00742 235-488 limits assumed): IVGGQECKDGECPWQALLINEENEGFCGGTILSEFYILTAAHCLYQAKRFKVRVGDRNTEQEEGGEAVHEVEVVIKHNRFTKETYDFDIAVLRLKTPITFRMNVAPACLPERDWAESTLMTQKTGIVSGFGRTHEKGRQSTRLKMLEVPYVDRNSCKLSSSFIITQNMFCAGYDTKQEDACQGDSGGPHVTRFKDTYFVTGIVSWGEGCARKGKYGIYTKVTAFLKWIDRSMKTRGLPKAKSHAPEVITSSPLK
Sequence of Serine protease 1 (P07477 whole entry): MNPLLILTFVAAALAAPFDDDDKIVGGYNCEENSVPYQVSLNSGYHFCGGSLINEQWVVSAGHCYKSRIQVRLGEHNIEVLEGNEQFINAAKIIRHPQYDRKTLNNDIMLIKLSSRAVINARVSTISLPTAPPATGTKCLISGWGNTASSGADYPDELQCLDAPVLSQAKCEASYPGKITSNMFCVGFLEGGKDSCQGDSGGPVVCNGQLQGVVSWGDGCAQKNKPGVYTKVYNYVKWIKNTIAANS
Sequence of Plasma kallikrein (P03952 20-390 limits assumed): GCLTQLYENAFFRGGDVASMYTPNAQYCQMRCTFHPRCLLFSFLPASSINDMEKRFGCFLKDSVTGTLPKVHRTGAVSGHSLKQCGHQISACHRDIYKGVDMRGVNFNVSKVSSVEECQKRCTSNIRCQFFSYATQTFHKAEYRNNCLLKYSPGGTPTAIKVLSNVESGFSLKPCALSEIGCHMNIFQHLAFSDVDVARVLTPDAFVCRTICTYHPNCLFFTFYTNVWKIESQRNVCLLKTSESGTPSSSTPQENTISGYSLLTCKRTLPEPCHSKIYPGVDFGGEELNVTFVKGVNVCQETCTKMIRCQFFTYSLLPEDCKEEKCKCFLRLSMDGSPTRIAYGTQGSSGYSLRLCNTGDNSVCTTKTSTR
Sequence of Plasma kallikrein (P03952 391-638 limits assumed): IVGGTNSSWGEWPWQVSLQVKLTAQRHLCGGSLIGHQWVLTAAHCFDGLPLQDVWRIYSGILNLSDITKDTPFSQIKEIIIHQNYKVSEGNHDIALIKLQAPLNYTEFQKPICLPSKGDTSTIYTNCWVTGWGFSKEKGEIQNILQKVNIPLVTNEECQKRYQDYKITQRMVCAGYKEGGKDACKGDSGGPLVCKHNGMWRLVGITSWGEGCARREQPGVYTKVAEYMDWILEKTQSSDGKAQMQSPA
Sequence of Plasminogen (P00747 97-580 limits assumed): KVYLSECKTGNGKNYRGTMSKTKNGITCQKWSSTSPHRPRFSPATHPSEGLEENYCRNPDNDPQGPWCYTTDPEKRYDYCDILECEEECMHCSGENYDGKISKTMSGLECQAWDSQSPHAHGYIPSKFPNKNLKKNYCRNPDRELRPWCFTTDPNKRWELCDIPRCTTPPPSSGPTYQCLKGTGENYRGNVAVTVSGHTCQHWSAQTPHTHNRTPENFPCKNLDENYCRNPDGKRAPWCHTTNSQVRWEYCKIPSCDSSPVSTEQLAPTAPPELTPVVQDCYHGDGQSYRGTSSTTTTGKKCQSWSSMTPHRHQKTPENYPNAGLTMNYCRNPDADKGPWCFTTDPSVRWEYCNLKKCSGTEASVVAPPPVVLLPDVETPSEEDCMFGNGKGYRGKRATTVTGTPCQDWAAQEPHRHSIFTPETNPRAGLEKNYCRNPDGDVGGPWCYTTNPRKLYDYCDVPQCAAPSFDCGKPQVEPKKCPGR
Sequence of Plasminogen (P00747 581-810 limits assumed): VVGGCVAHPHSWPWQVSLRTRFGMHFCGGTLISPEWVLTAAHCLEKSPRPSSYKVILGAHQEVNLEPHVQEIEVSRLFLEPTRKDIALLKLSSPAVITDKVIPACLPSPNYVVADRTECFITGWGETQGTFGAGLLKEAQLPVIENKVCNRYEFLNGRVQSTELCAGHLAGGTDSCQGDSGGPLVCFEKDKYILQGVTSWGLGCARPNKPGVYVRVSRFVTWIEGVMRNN
Sequence of Tissue-type plasminogen activator (P00750 whole entry): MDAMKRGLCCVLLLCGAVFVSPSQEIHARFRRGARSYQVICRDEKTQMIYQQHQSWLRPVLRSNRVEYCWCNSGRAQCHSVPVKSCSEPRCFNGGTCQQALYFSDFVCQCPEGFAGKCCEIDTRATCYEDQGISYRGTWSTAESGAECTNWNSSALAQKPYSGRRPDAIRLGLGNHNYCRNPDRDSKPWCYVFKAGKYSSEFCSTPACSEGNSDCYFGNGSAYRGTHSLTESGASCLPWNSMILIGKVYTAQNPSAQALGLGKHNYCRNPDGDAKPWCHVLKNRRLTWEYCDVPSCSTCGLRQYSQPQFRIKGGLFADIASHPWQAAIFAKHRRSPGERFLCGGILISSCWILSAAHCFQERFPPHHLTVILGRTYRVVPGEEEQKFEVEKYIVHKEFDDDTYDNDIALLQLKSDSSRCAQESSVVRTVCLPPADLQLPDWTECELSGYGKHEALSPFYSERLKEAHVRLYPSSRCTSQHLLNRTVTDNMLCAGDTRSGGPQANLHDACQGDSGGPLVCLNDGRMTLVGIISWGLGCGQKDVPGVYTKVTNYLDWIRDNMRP

| Compound | Ki [3] [µM] | Ki [5] [µM] | Ki [8] [µM] | Ki [9] [µM] | Ki [15] | Ki [16] [µM] | other results |
| --- | --- | --- | --- | --- | --- | --- | --- |
| NC1CCC(CNC(=O)[C@@H]2CCCN2C(=O)CC(c2ccccc2)c2ccccc2)CC1.O=C(O)C(F)(F)F (some centres not stated) | 980 | 744 | 0.002 | > 1000 | 0.353 µM and 0.35 µM | > 1000 | AUC [1]: 3.81 µM·h; bioavailability [2]: 10%; 2x APTT [4]: 0.67 µM; 2x APTT [6]: 0.65 µM; bioavailability [7]: 58%; bioavailability [10]: 58%; Activity [11]: 7%; Concentration [12]: 1600 nM; clearance [13]: 23.2 mL/min/kg; logP [14]: 0.37; half-life [17]: 2.6 h; clearance [18]: 10.2 mL/min/kg; AUC [19]: 1.7 µM·h; half-life [20]: 2.92 h; Activity [21]: 7%; half-life [22]: 4.47 h; bioavailability [23]: 10% |
| NC1CCC(CNC(=O)[C@@H]2CCCN2C(=O)CC2c3ccccc3CCc3ccccc32)CC1.O=C(O)C(F)(F)F (some centres not stated) |  |  | 0.017 |  |  |  | bioavailability [24]: 12% |
| CC(CC(=O)N1CCC[C@H]1C(=O)NCC1CCC(N)CC1)(c1ccccc1)c1ccccc1 (some centres not stated) |  |  | 0.016 |  | 17 µM |  |  |
| Cl.NC1CCC(CNC(=O)[C@@H]2CCCN2C(=O)CC(C2CCCCC2)C2CCCCC2)CC1 (some centres not stated) | 220 | 176 | 0.014 | 170 | 2.5 µM | 84 | Activity [11]: 6%; Concentration [12]: 658 nM; 2x APTT [25]: 7.1 µM; logP [14]: 1.96; Activity [21]: 1%; 2x APTT [26]: 7.2 µM; bioavailability [23]: 56% |
| Cl.NC1CCC(CNC(=O)[C@@H]2CCCN2C(=O)CC2c3ccccc3C=Cc3ccccc32)CC1 (some centres not stated) | > 1000 | 414 | 0.003 | 775 | 1.6 µM | 268 | bioavailability [24]: 51%; logP [14]: 0.27 |
| CC1CNc2c(cccc2S(=O)(=O)N[C@@H](CCCNC(=N)N)C(=O)N2CCC(C)C[C@@H]2C(=O)O)C1 (single isomer, unassigned) [ARGATROBAN] |  |  |  |  |  |  | 2x APTT [27]: 0.28 µM |
| NC1CCC(CNC(=O)[C@@H]2CCCN2C(=O)CC(c2ccccc2)c2ccccn2)CC1 (single isomer, unassigned; diastereomer 1) | 370 | > 1000 | 0.0018 | 767 | 0.89 µM | > 1000 |  |
| NC1CCC(CNC(=O)[C@@H]2CCCN2C(=O)CC(c2ccccc2)c2cccnc2)CC1 (single isomer, unassigned; diastereomer 1) |  |  | 0.01 |  | 2.8 µM |  |  |
| NC1CCC(CNC(=O)[C@@H]2CCCN2C(=O)CC(c2ccccc2)C2CCCCC2)CC1 (single isomer, unassigned; diastereomer 1) |  |  | 0.008 |  | 1.7 µM |  |  |
| NC1CCC(CNC(=O)[C@@H]2CCCN2C(=O)CC(c2ccccc2)c2ccncc2)CC1 (single isomer, unassigned; diastereomer 1) |  |  | 0.029 |  | 19 µM |  |  |
| NC1CCC(CNC(=O)[C@@H]2CCCN2C(=O)CC(c2cccnc2)c2ccc3c(c2)OCO3)CC1.O=C(O)C(F)(F)F (single isomer, unassigned; diastereomer 2) | 1000 | 572 | 0.00028 | 1000 | 2.6 µM | > 500 | 2x APTT [28]: 0.38 µM; 2x APTT [25]: 0.3 µM; bioavailability [24]: < 5%; logP [14]: -1.62 |
| NC1CCC(CNC(=O)[C@@H]2CCCN2C(=O)CC(c2ccccc2)c2ccccn2)CC1 (single isomer, unassigned; diastereomer 2) |  |  | 0.012 |  | 5 µM |  |  |
| NC1CCC(CNC(=O)[C@@H]2CCCN2C(=O)CC(c2ccccc2)c2cccnc2)CC1.O=C(O)C(F)(F)F (single isomer, unassigned; diastereomer 2) | > 1000 | > 1000 | 0.0022 | 476 | 2.2 µM | 746 | bioavailability [29]: 8%; 2x APTT [28]: 0.59 µM; 2x APTT [25]: 0.47 µM; logP [14]: -0.64; Activity [21]: 35%; Activity [30]: 56% |
| NC1CCC(CNC(=O)[C@@H]2CCCN2C(=O)CC(c2ccccc2)C2CCCCC2)CC1 (single isomer, unassigned; diastereomer 2) |  |  | 0.004 |  | 0.3 µM |  |  |
| NC1CCC(CNC(=O)[C@@H]2CCCN2C(=O)CC(c2ccccc2)c2ccncc2)CC1 (single isomer, unassigned; diastereomer 2) | 400 | 744 | 0.0034 | > 1000 | 2.2 µM | 436 |  |
| NC1CCC(CNC(=O)[C@@H]2CCCN2C(=O)CC(c2ccccc2)c2cccnc2)CC1 (single isomer, unassigned; diastereomer 2) |  |  |  |  |  |  | Concentration [12]: 2890 nM |
| NC1CCC(CNC(=O)[C@@H]2CCCN2C(=O)CC(c2cccnc2)c2ccc3c(c2)OCO3)CC1 (single isomer, unassigned; diastereomer 2) |  |  |  |  |  |  | Concentration [12]: 4000 nM |
| NC1CCC(CNC(=O)[C@@H]2CCCN2C(=O)CC(c2cccnc2)c2ccc3c(c2)OCO3)CC1 (stereo in doubt) |  |  | 0.0047 |  | 1.9 µM |  |  |
